From ChEMBL document CHEMBL6071208, “Promoting Apoptosis in MCF-7 Cells via ROS Generation by Quinolino-triazoles Derived from One-Pot Telescopic Synthesis” (ACS Med Chem Lett, 2024)
Values belong to the compound of their own block, whether it stands above or below them. Calls of active or inactive are those of the source. The calls are words filed in the database; no cut-off is given here.

Columns and labels:
MCF7 [1] = assay: Cytotoxicity against human MCF7 cells assessed inhibition of cell proliferation measured for 24 hrs by MTT assay; assay type: functional, cell-based; conditions: MCF7, 24 h
Summary of the method: (§1)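 MTT read-out of proliferation after 24 h exposure; MCF-7 breast cancer cells alongside noncancerous human embryonic kidney HEK-293 cells. IC50 in μM taken as the average ± SD of three individual experiments.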

HEK293 = assay: Cytotoxicity against HEK293 cells assessed inhibition of cell proliferation measured after 24 hrs by MTT assay; assay type: toxicity, cell-based; conditions: human, hek293, 24 h; summary of the method: as §1
MCF7 [2] = assay: Induction of apoptosis in human MCF7 cells assessed as increase in Bad mRNA expression at 10 uM measured for 24 hrs bt RT-PCR analysis; assay type: functional, cell-based
Summary of the method: (§2)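 mRNA levels of Bax, Bad (pro-apoptotic) and Bcl-2 (anti-apoptotic) measured in treated MCF-7 cells relative to untreated control. Mean ± SD of three independent studies.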

[3] = Drug localization in nucleus of human MCF7 cells assessed as increase in red fluorescence at 10 uM incubated for 24 hrs by DAPI staining based confocal fluorescence microscopic analysis; assay type: ADME, subcellular; conditions: mcf7, 24 h
MCF7 [4] = assay: Induction of DNA fragmentation in human MCF7 cells assessed as increase in fragmented nuclei at 10 uM measured for 24 hrs by DAPI staining based fluorescence microscopic analysis; assay type: functional, cell-based
Summary of the method: (§3)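 MCF-7 nuclei stained with DAPI after exposure, with cisplatin (5 μM) as reference. Fluorescence microscopy scored condensed and fragmented nuclei. Images represent three individual experiments. Scale bar 150 μm.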

Mitochondrial membrane [5] = assay: Induction of mitochondrial membrane potential loss in human MCF7 cells assessed as increase in fluorescence intensity at 10 uM measured for 24 hrs by rhodamine-123 dye based flow cytometry analysis (reference value: 8%)
Summary of the method: (§4)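 MCF-7 cells stained with rhodamine-123. Flow cytometry gave the percentage of cells with mitochondrial membrane potential loss against the untreated basal control. Mean ± SD of three independent investigations.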

MCF7 [6] = assay: Induction of apoptosis in human MCF7 cells assessed as increase in Bax mRNA expression at 10 uM measured for 24 hrs bt RT-PCR analysis; assay type: functional, cell-based; summary of the method: as §2
Mitochondrial membrane [7] = assay: Induction of mitochondrial membrane potential loss in human MCF7 cells assessed as increase in fluorescence intensity at 10 uM measured for 24 hrs by rhodamine-123 dye based flow cytometry analysis; summary of the method: as §4
MCF7 [8] = assay: Induction of ROS production in human MCF7 cells assessed as increase in ROS level at 10 uM incubated for 24 hrs by DCFH-DA staining based flow cytometry analysis; assay type: functional, cell-based
Summary of the method: (§5)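 Intracellular ROS measured with the H2DCFDA probe. Esterase-deacetylated dye is oxidised to fluorescent DCF (ex 498/em 522 nm). Flow cytometry gave the percentage of ROS-positive MCF-7 cells against untreated control, with cisplatin (5 μM) as positive control. Mean ± SD of three independent investigations.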

MCF7 [9] = assay: Induction of apoptosis in human MCF7 cells assessed as decrease in Bcl-2 mRNA expression at 10 uM measured for 24 hrs bt RT-PCR analysis; assay type: functional, cell-based; summary of the method: as §2
[10] = Drug localization in cytoplasm of human MCF7 cells assessed as increase in red fluorescence at 10 uM incubated for 24 hrs by DAPI staining based confocal fluorescence microscopic analysis; assay type: ADME, subcellular; conditions: mcf7, 24 h
MCF7 [11] = assay: Induction of DNA fragmentation in human MCF7 cells assessed as increase in condensed nuclei at 10 uM measured for 24 hrs by DAPI staining based fluorescence microscopic analysis; assay type: functional, cell-based; summary of the method: as §3
MCF7 [12] = assay: Induction of intracellular ROS generation in human MCF7 cells at 10 uM incubated for 24 hrs by DCFDA staining based fluorescence microscopic analysis; assay type: functional, cell-based
Summary of the method: (§6)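 DCFDA-loaded MCF-7 cells imaged by fluorescence microscopy at 20× for qualitative ROS signal. Cisplatin serves as standard. Images represent three experiments. Scale bar 150 μm.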

MCF7 [13] = assay: Induction of apoptosis in human MCF7 cells assessed as increase in early apoptotic cells at 10 uM incubated for 24 hrs by acridine orange/EtBr staining based fluorescence microscopic analysis; assay type: functional, cell-based
Summary of the method: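 Acridine orange/ethidium bromide dual staining of MCF-7 cells, with cisplatin (5 μM) as reference. Fluorescence microscopy classified cells as live (green nuclei), early apoptotic, late apoptotic or necrotic (orange-red nuclei). Images represent three independent experiments.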

Mitochondrial membrane [14] = assay: Induction of mitochondrial membrane potential loss in human MCF7 cells assessed as increase in fluorescence intensity at 12 uM measured for 24 hrs by rhodamine-123 dye based flow cytometry analysis (reference value: 8%); summary of the method: as §4
MCF7 [15] = assay: Induction of DNA fragmentation in human MCF7 cells assessed as increase in condensed nuclei at 12 uM measured for 24 hrs by DAPI staining based fluorescence microscopic analysis; assay type: functional, cell-based; summary of the method: as §3
MCF7 [16] = assay: Induction of apoptosis in human MCF7 cells assessed as decrease in Bcl-2 mRNA expression at 12 uM measured for 24 hrs bt RT-PCR analysis; assay type: functional, cell-based; summary of the method: as §2
MCF7 [17] = assay: Induction of apoptosis in human MCF7 cells assessed as increase in number of late apoptotic cells at 12 uM incubated for 24 hrs by acridine orange/EtBr staining based fluorescence microscopic analysis
MCF7 [18] = assay: Induction of intracellular ROS generation in human MCF7 cells at 12 uM incubated for 24 hrs by DCFDA staining based fluorescence microscopic analysis; assay type: functional, cell-based; summary of the method: as §6
MCF7 [19] = assay: Induction of apoptosis in human MCF7 cells assessed as increase in Bax mRNA expression at 12 uM measured for 24 hrs bt RT-PCR analysis; assay type: functional, cell-based; summary of the method: as §2
MCF7 [20] = assay: Induction of DNA fragmentation in human MCF7 cells assessed as increase in fragmented nuclei at 12 uM measured for 24 hrs by DAPI staining based fluorescence microscopic analysis; assay type: functional, cell-based; summary of the method: as §3
[21] = Drug localization in human MCF7 cells at 12 uM incubated for 24 hrs by DAPI staining based confocal fluorescence microscopic analysis; assay type: ADME, cell-based; conditions: mcf7, 24 h
MCF7 [22] = assay: Induction of ROS production in human MCF7 cells assessed as increase in ROS level at 12 uM incubated for 24 hrs by DCFH-DA staining based flow cytometry analysis; assay type: functional, cell-based; summary of the method: as §5
MCF7 [23] = assay: Induction of apoptosis in human MCF7 cells assessed as increase in number of necrotic cells at 12 uM incubated for 24 hrs by acridine orange/EtBr staining based fluorescence microscopic analysis
MCF7 [24] = assay: Induction of apoptosis in human MCF7 cells assessed as increase in Bad mRNA expression at 12 uM measured for 24 hrs bt RT-PCR analysis; assay type: functional, cell-based; summary of the method: as §2
Mitochondrial membrane [25] = assay: Induction of mitochondrial membrane potential loss in human MCF7 cells assessed as increase in fluorescence intensity at 12 uM measured for 24 hrs by rhodamine-123 dye based flow cytometry analysis; summary of the method: as §4

Compound: CCOC(=O)c1n[nH]nc1-c1cc2cc(C)c(C)cc2nc1Oc1ccc(C#N)cc1
IC50 (MCF7 [1]): 65 µM

Compound: CCOC(=O)c1n[nH]nc1-c1cc2ccc(C)cc2nc1Oc1ccc(I)cc1
IC50 (MCF7 [1]): 20 µM

Compound: CCOC(=O)c1n[nH]nc1-c1cc2ccc(C)cc2nc1Oc1ccc(C#N)cc1
IC50 (MCF7 [1]): 19 µM

Compound: NC(=O)c1n[nH]nc1-c1cc2ccccc2nc1Oc1ccc(I)cc1
IC50 (MCF7 [1]): 17.5 µM

Drug uptake [3]: Active
Activity (Mitochondrial membrane [5]): 23%
Activity (Mitochondrial membrane [7]): Active
Drug uptake [10]: Active
Compound: N#Cc1ccc(Oc2nc3ccccc3cc2-c2n[nH]nc2C(N)=O)cc1
Activity (HEK293): Non-Toxic
Activity (MCF7 [2]): Active
Activity (MCF7 [4]): Active
Activity (MCF7 [6]): Active
Activity (MCF7 [8]): Active
Activity (MCF7 [9]): Active
IC50 (MCF7 [1]): 10 µM
Activity (MCF7 [11]): Active
Activity (MCF7 [12]): Active
Activity (MCF7 [13]): Active

Compound: Cc1ccc(Oc2nc3ccccc3cc2-c2n[nH]nc2C(N)=O)cc1
IC50 (MCF7 [1]): 62.5 µM

Compound: CCOC(=O)c1n[nH]nc1-c1cc2ccc(C)cc2nc1Oc1ccc(C)cc1
IC50 (MCF7 [1]): 42.5 µM

Activity (Mitochondrial membrane [14]): 14%
Drug uptake [21]: Not Active
Activity (Mitochondrial membrane [25]): Active
Compound: NC(=O)c1n[nH]nc1-c1cc2ccccc2nc1Oc1ccc(Br)cc1
Activity (HEK293): Non-Toxic
Activity (MCF7 [15]): Active
Activity (MCF7 [16]): Active
Activity (MCF7 [17]): Active
Activity (MCF7 [18]): Active
Activity (MCF7 [19]): Active
Activity (MCF7 [20]): Active
Activity (MCF7 [22]): Active
Activity (MCF7 [23]): Active
IC50 (MCF7 [1]): 12 µM
Activity (MCF7 [24]): Active

Compound: CCOC(=O)c1n[nH]nc1-c1cc2ccccc2nc1Oc1ccccc1
IC50 (MCF7 [1]): 90 µM

Compound: CCOC(=O)c1n[nH]nc1-c1cc2ccccc2nc1Oc1ccc(C)cc1
IC50 (MCF7 [1]): 53 µM
